Measurements of several laboratories.
Lines come from different studies, so protocols differ.
HTR2B: 5-hydroxytryptamine receptor 2B (HTR2B, Homo sapiens, UniProt P41595)
blaNDM-1: Metallo-beta-lactamase type 2 (blaNDM-1, Klebsiella pneumoniae, UniProt C7C422)
HLA class I histocompatibility antigen, B alpha chain: HLA class I histocompatibility antigen, B alpha chain (Homo sapiens, UniProt P01889)
HTR2C: 5-hydroxytryptamine receptor 2C (HTR2C, Homo sapiens, UniProt P28335)
MGLL: Monoglyceride lipase (MGLL, Homo sapiens, UniProt Q99685)

| Structure (SMILES) | target | read-out | action | method | pH | IC50 [µM] |
| --- | --- | --- | --- | --- | --- | --- |
| C[C@H](N)[C@H](O)c1cccc(O)c1 | HTR2B | ligand displacement | – | radioligand | – | 7.38 |
| O=C(O)c1cccc(C(=O)O)n1 | blaNDM-1 | enzyme activity | inhibitor | fluorescence | – | 4.26 |
| CCN(CC)C(=O)N[C@@H]1C[C@@H]2c3cccc4[nH]cc(c34)C[C@H]2N(C)C1 | blaNDM-1 | enzyme activity | inhibitor | – | – | > 30 |
| CSCC[C@H](NC(=O)[C@@H](NC(=O)[C@@H](NC(=O)[C@H](CC(C)C)NC(=O)[C@H](CC(N)=O)NC(=O)[C@H](CC(N)=O)NC(=O)[C@@H](NC(=O)[C@H](C)NC(=O)[C@@H](N)CC(C)C)[C@@H](C)O)C(C)C)C(C)C)C(=O)O | HLA class I histocompatibility antigen, B alpha chain | ligand displacement | – | radioligand | – | 0.055 |
| c1ccc(CN(CCN(Cc2ccccn2)Cc2ccccn2)Cc2ccccn2)nc1 | blaNDM-1 | enzyme activity | inhibitor | fluorescence | – | 0.644 |
| CSCC[C@H](NC(=O)[C@H](Cc1c[nH]c2ccccc12)NC(=O)CNC(=O)[C@H](Cc1ccc(O)cc1)NC(=O)[C@H](C)NC(=O)[C@@H](CCC(=O)O)NC(=O)CN1CCN(CC(=O)O)CCN(CC(=O)O)CCN(CC(=O)O)CC1)C(=O)N[C@@H](CC(=O)O)C(=O)N(C)[C@@H](Cc1ccccc1)C(N)=O | Gastrin/cholecystokinin type B receptor (CCKBR, Homo sapiens, UniProt P32239) | ligand displacement | – | radioligand | – | 0.0404 |
| OCC(S)CS (stereo not shown) | blaNDM-1 | enzyme activity | inhibitor | fluorescence | – | 4.21 |
| COc1cc(CC(C)N)c(OC)cc1I (racemic) | HTR2C | ligand displacement | – | radioligand | – | 0.00046 |
| CC(C)[C@H](NC(=O)[C@@H](NC(=O)[C@H](CCCNC(=N)N)NC(=O)[C@H](C)NC(=O)[C@H](C)NC(=O)[C@H](CCC(=O)O)NC(=O)[C@H](CO)NC(=O)[C@H](C)NC(=O)[C@@H](N)Cc1ccccc1)C(C)C)C(=O)O | HLA class I histocompatibility antigen, B alpha chain | ligand displacement | – | radioligand | – | 8.55 |
| COc1ncccc1-c1cnn2ccc(N3CCN(C(=O)OC(C)C)CC3)nc12 | BMP-2-inducible protein kinase (BMP2K, Homo sapiens, UniProt Q9NSY1) | enzyme activity | inhibitor | – | – | 0.014 |
| CCCCCNC(=N)N/N=C/c1c[nH]c2ccc(OC)cc12 | HTR2C | ligand displacement | – | radioligand | – | 0.197 |
| COc1cc(CC(C)N)c(OC)cc1I (racemic) | HTR2B | ligand displacement | – | radioligand | – | 0.0031 |
| O=C(Cc1ccccc1)N[C@H](C(=O)O)[C@@H]1N=C(C(=O)O)C(CSC(C(=O)O)c2ccccc2)CS1 (stereo partly shown) | blaNDM-1 | enzyme activity | inhibitor | absorbance | – | > 100 |
| NC(=O)c1cccc(-c2cccc(OC(=O)NC3CCCCC3)c2)c1 | MGLL | enzyme activity | inhibitor | absorbance | – | > 10 |
| CSCC[C@H](NC(=O)[C@H](CCC(N)=O)NC(=O)[C@H](C)NC(=O)[C@H](CO)NC(=O)[C@@H](N)CO)C(=O)N[C@@H](CC(N)=O)C(=O)N[C@@H](CC(C)C)C(=O)N[C@@H](CC(N)=O)C(=O)N[C@H](C(=O)N[C@@H](Cc1ccccc1)C(=O)N[C@@H](CC(C)C)C(=O)N[C@@H](CC(N)=O)C(=O)O)[C@@H](C)O | 1-deoxy-D-xylulose-5-phosphate synthase (dxs, Deinococcus radiodurans, UniProt Q9RUB5) | enzyme activity | inhibitor | absorbance | pH 7.6 | > 1000 |
| CC(C)C[C@H](NC(=O)[C@H](Cc1ccccc1)NC(=O)c1cnccn1)B(O)O | Complement C1r subcomponent (Homo sapiens, UniProt P00736) | enzyme activity | inhibitor | – | – | > 33 |
| CC(C)[C@H](NC(=O)[C@@H](NC(=O)[C@H](CCC(=O)O)NC(=O)[C@@H](NC(=O)[C@H](Cc1ccccc1)NC(=O)[C@H](C)NC(=O)[C@H](CO)NC(=O)[C@@H](NC(=O)[C@@H](N)CO)[C@@H](C)O)C(C)C)[C@@H](C)O)C(=O)O | HLA class I histocompatibility antigen, B alpha chain | ligand displacement | – | radioligand | – | 8.86 |
| CN(Cc1ccccc1)C(=O)Oc1nsnc1N1CCCCC1 | MGLL | enzyme activity | inhibitor | – | – | 5.6 |
| CN1CCN(CC/C=C2/c3ccccc3Sc3ccc(S(=O)(=O)N(C)C)cc32)CC1 | HTR2C | ligand displacement | – | radioligand | – | 2.8 |
| COCCn1c2nc(=O)n(-c3ccccc3)c(=O)c-2nc2ccccc21 | mRNA cap guanine-N(7) methyltransferase (RNMT, Homo sapiens, UniProt O43148) | enzyme activity | inhibitor | – | – | 35.5 |
| CC[C@H](C)[C@H](NC(=O)[C@@H]1CCCN1C(=O)[C@@H](NC(=O)[C@H](CC(C)C)NC(=O)[C@H](CCC(N)=O)NC(=O)[C@H](Cc1ccccc1)NC(=O)[C@H](C)NC(=O)[C@@H](N)CCCCN)[C@@H](C)O)C(=O)N[C@@H](C)C(=O)N[C@H](C(=O)O)C(C)C | HLA class I histocompatibility antigen, B alpha chain | ligand displacement | – | radioligand | – | 8.6 |
| CC[C@H](C)[C@H](NC(=O)[C@H](CCCNC(=N)N)NC(=O)[C@H](CC(C)C)NC(=O)[C@@H](N)Cc1ccccc1)C(=O)N[C@@H](CCCNC(=N)N)C(=O)N1CCC[C@H]1C(=O)N[C@@H](CCCCN)C(=O)O | B2 bradykinin receptor (BDKRB2, Homo sapiens, UniProt P30411) | ligand displacement | – | radioligand | – | 0.14 |
